# Measurements as given in PubChem BioAssay AID573 (SRMLSC, 2007).
# The campaign covered roughly 65,000 compounds. About 1,400 (2.2%) were called active. The list comes from a sample in which actives are over-represented; it also holds similar structures and randomly drawn compounds. Unmarked numbers belong to inactive results.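 Rule for the calls: active = growth inhibition at or above a cutoff equal to the mean over every tested compound plus 3 SD (cut at about 60% in these data); inactive = the rest.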
# Test: E. coli ΔtolC antibacterial growth inhibition – strain BW25113 ΔtolC::kan, 384-well, primary screen (AID 573)
# Conditions: E. coli BW25113 tolC mutant growth, OD615; active compounds read high; screened at 10 µM (by protocol)
# How it was run: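 Test system: tolC-deleted E. coli BW25113; medium: LB with kanamycin 50 µg/mL; compound: single-point testing at 10 µM; incubation: 20 h compound exposure of bacteria at 37 °C; signal: OD at 615 nm; evaluation: growth inhibition in percent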
row,SMILES,growth inhibition
1,Cn1c(=O)c2c(nc(SCCNS(=O)(=O)c3ccccc3)n2C)n(C)c1=O,0.89%
2,CCS(=O)(=O)n1nc(-c2ccccc2)nc1SCc1ccccc1,62.5% (active)
3,O=C(CSc1nc2ccccc2o1)N1CCN(c2ccccc2)CC1,5.08%
4,C=CCOc1nc2c(c(=O)n(C)c(=O)n2C)n1Cc1ccc(Cl)cc1Cl,12.2%
5,COc1ncnc2sc3c(c12)CCCC3,2.48%
6,CC(=O)c1cnc(Nc2nc(C)c3cc(C)ccc3n2)nc1C,-6.16%
7,COc1cccc(-c2nnc(NC(=O)c3ccc(S(=O)(=O)N(CC(C)C)CC(C)C)cc3)o2)c1,98.8% (active)
8,CCOc1ccc(S(=O)(=O)n2ccnc2)c2ccccc12,3.73%
9,COc1cccc(NC(=O)CN(C)S(=O)(=O)c2ccc(C)cc2)c1,13.3%
10,COc1ccccc1N1CCN(C(=O)c2c(-c3c(Cl)cccc3Cl)noc2C)CC1,23.5%
11,O=C(NCc1cccs1)C1CCN(S(=O)(=O)c2ccc3c(c2)OCCO3)CC1,-14.5%
12,COc1ccc(OC)c(S(=O)(=O)N(C)CC(=O)N2CCN(c3ccccc3)CC2)c1,8.54%
13,O=C1NC(Nc2nc3ccccc3s2)(C(F)(F)F)C(=O)N1C1CCCCC1 (configuration not stated),100% (active)
14,Oc1c(C(c2ccccn2)N2CCOCC2)ccc2cccnc12 (configuration not stated),29.8%
15,CCN1CCN(C(=O)CN(C)S(=O)(=O)c2ccc(OC)cc2)CC1,8.07%
16,CCOC(=O)Cn1c(CN(Cc2ccccc2)Cc2ccccc2)nc2c1c(=O)[nH]c(=O)n2C,13%
17,Cc1nc2c(C(=O)NCc3ccc4c(c3)OCO4)c[nH]n2c(=O)c1Cc1ccccc1F,100% (active)
18,O=C(Nc1ccc2c(c1)OCO2)C1CC(c2c(F)cccc2Cl)=NO1 (configuration not stated),18%
19,CCCc1nc2ccccc2c(=O)n1NC(=O)c1c(O)c2ccccc2[nH]c1=O,72.5% (active)
20,COc1cc(OC)cc(C(=O)Nc2ccc(-c3nc4ccccc4o3)c(O)c2)c1,19.7%
21,Clc1cccc(-c2nc3nc4ccccc4nc3n2Cc2ccco2)c1,68% (active)
22,Cc1ccc(C)c(S(=O)(=O)N2CC(=O)Nc3ccccc32)c1,17.8%
23,O=C(CCCCn1c(=O)[nH]c2ccccc2c1=O)NCc1ccc2c(c1)OCO2,1.02%
24,O=C(Nc1ccccc1N1CCCCC1)c1cccc(F)c1,100% (active)
25,O=C(c1ccco1)N1CCN(C(=O)c2ccc(COc3ccc(F)cc3)o2)CC1,1.7%

row,SMILES,growth inhibition
1,CC(C)C(=O)N1c2ccccc2NC2=C(C(=O)CCC2)C1c1ccc(N(C)C)cc1 (configuration not stated),-4.93%
2,CCOC(=O)c1nnn(-c2nonc2OC)c1-c1ccccc1,8.09%
3,CCn1c(SCC(=O)Nc2nc3ccc(OC)cc3s2)nnc1-c1ccoc1C,27.9%
4,C=CCn1c(N)c(S(=O)(=O)c2cccs2)c2nc3ccccc3nc21,26.6%
5,N#CCCN1CCN(S(=O)(=O)c2ccc(S(=O)(=O)NC3CCCCC3)cc2)CC1,-0.61%
6,Cc1cc(NS(=O)(=O)c2ccccc2)no1,-26.8%
7,CC1(C)CC(=O)c2cc(OCC(=O)NCC3CCCO3)ccc2O1 (configuration not stated),-5%
8,Cc1ccc(Cn2c(C)nc3c(c2=O)c2nc4ccccc4nc2n3Cc2ccco2)cc1,29.2%
9,Cc1nc2c(-c3ccccc3)c(C)[nH]n2c(=O)c1Cl,98% (active)
10,COc1ccc(CCN(C)CCN2C(=O)c3ccccc3C2=O)cc1OC,-13.3%
11,CC1CCCN(Cc2nc3c(c(=O)n(C)c(=O)n3C)n2CC(=O)c2ccccc2)C1 (configuration not stated),13.4%
12,COc1ccc2c(c1)OC(O)(C(F)(F)C(F)F)CC2=O (configuration not stated),100% (active)
13,COc1ccccc1NC(=O)c1ccc(C)s1,14.1%
14,CCCOC(=O)C1=C(C)NC2=C(C(=O)C(C(=O)OC)C(C)C2)C1c1ccc(N(C)C)cc1 (configuration not stated),16%
15,COc1ccc(N2C(=O)CC(N3CCC(C(N)=O)CC3)C2=O)cc1 (configuration not stated),-10.9%
16,COc1cccc(NC(=O)Nc2nnc(N3CCCCC3C)s2)c1 (configuration not stated),61.5% (active)
17,COc1ccc2c3c(c(=O)oc2c1OCC(=O)C(C)(C)C)CCCC3,10.7%
18,CC(C)(CSc1nncn1/N=C/c1ccco1)NS(=O)(=O)c1ccc(Cl)cc1,15.6%
19,CC(C)CNC(=O)c1cc(-c2ccc(Br)cc2)on1,1.43%
20,N#CCCN(CCC#N)c1nnc(-c2ccccc2)s1,16.1%
21,Cc1oc(-c2ccccc2F)nc1CS(=O)(=O)CC(=O)NCCCN(C)C1CCCCC1,-1.97%
22,CCOc1ccc2nc(NCCNS(=O)(=O)c3ccccc3)c(C#N)cc2c1,-0.48%
23,O=C(NCc1ccco1)C1CCCN(S(=O)(=O)c2cccc3nonc23)C1 (configuration not stated),-21.5%
24,CCOC(=O)c1c(NC(=O)CSc2nnc(CN3CCOCC3)n2C)sc2c1CCCC2,5.6%
25,Cc1cc(NC(=O)CN2CCC(O)(c3cccc(F)c3)CC2)no1,-18.6%

row,SMILES,growth inhibition
1,Cc1nc2nc(COc3ccccc3)[nH]n2c(=O)c1Cc1ccccc1,100% (active)
2,Cc1cc(NC(=O)CCC2COc3ccccc3O2)no1 (configuration not stated),0.5%
3,CCOC(=O)C1CCc2nc3ccccc3c(=O)n21 (configuration not stated),-18.7%
4,NC(=O)C1CC=CCC1C(=O)OCC(Cl)=C(Cl)Cl (configuration not stated),3.92%
5,COc1ccc(CCNC(=O)c2cc3sccc3n2C)cc1OC,7.67%
6,CCOC(=O)c1c(NC(=O)CSc2nnc(C)c(=O)[nH]2)sc2c1CCC2,66.5% (active)
7,COc1ccc(Nc2oc(-c3ccccc3Cl)nc2C#N)cc1,9.32%
8,COCCNc1nc(-n2nc(C)cc2C)nc2sc3c(c12)CCCC3,94.3% (active)
9,COc1ccc(S(=O)(=O)N2CCOCC2)cc1C(=O)Nc1nc2ccccc2s1,-15.6%
10,N#Cc1nc(Cc2cccc3ccccc23)oc1NCc1ccc2c(c1)OCO2,57.4%
11,CCCOC(=O)c1cc2ccccc2oc1=O,-13.8%
12,CCOC(=O)c1sc(NC(=S)n2cc(C)cn2)c(C(=O)OCC)c1C,23.8%
13,COc1ccc2c(c1)CCc1c(C(=O)N3CCc4ccccc4C3)noc1-2,77.6% (active)
14,COC(=O)c1cccc(NC(=O)CSc2nc(C)cc(=O)[nH]2)c1,10.2%
15,CCN(CC)C(=O)CSc1nnc(-c2cccc(OC)c2)o1,-2.54%
16,Clc1ccc(Nc2nc(-c3cccs3)cs2)nc1,81.1% (active)
17,O.O.O.O=S(=O)([O-])OC[C@H]1O[C@@H](O[C@]2(COS(=O)(=O)[O-])O[C@H](OS(=O)(=O)[O-])[C@@H](OS(=O)(=O)[O-])[C@@H]2OS(=O)(=O)[O-])[C@H](OS(=O)(=O)[O-])[C@@H](OS(=O)(=O)[O-])[C@@H]1OS(=O)(=O)[O-].[Al],-6.62%
18,Cc1cc(C)c(C#N)c(SCc2ccccc2C(=O)O)n1,8.75%
19,CCS(=O)(=O)n1nc(-c2ccc(OC)cc2)nc1SC,2.8%
20,CCOc1ccc(Nc2oc(Cc3ccccc3)nc2C#N)cc1,31.9%
21,O=C(Nc1nc(-c2ccncc2)cs1)C1COc2ccccc2O1 (configuration not stated),36.7%
22,CCOc1ccc2nc(N3CCCN(C(=O)Nc4ccccc4C)CC3)c(C#N)cc2c1,62.3% (active)
23,CC1=CC(C)(C)N(C(=O)CSc2nccn2C)c2cc(C)ccc21,5.87%
24,CCOC(=O)CSc1nnc(-c2cccc(Br)c2)o1,-4.64%
25,COc1ccccc1N1CCN(C(=O)c2cc(-c3ccc(Br)cc3)on2)CC1,63.8% (active)

row,SMILES,growth inhibition
1,COc1ccc(OC)c(CNC(=O)C2CCCN(c3nc4ccccc4o3)C2)c1 (configuration not stated),1.68%
2,C=CCn1c(SCC(=O)Nc2nc3ccccc3s2)nnc1-c1ccccc1O,87.9% (active)
3,CCCCCCn1c(CN2CCCCC2)nc2c1c(=O)n(C)c(=O)n2C,-3.32%
4,CCOc1ccccc1NC(=O)Nc1cc(OC)ccc1OC,-9.62%
5,O=C(NCc1ccco1)c1sc2cccc(F)c2c1Cl,-1.49%
6,CS(=O)(=O)N(CC(=O)N1CCN(c2cccc(Cl)c2)CC1)c1ccccc1,1.41%
7,Cc1nnc(SCC(=O)NCCOc2ccc(Cl)cc2)n1-c1ccccc1,-1.57%
8,Cc1cc(C)c(C#N)c(SCc2ccc3c(c2)OCO3)n1,62.3% (active)
9,Fc1ccc(Cn2nnnc2C(c2cccs2)N2CCCCCC2)cc1 (configuration not stated),85.7% (active)
10,COc1ccc(C(C(O)C(=O)c2c[nH]c3ccccc23)N2CCN(c3ccccc3)CC2)cc1 (configuration not stated),72.1% (active)
11,Cc1cc(C(F)(F)F)c(C#N)c(SCC(=O)NC2CC2)n1,16.2%
12,Cc1noc(C)c1S(=O)(=O)N(CC(=O)NCc1ccc(Cl)cc1)c1ccc2c(c1)OCO2,-5.56%
13,Cc1ncc(CC(=O)n2cc(C(=O)c3cc(Cl)ccc3O)cn2)s1,5.26%
14,COc1ccc2nc(N3CCCC(O)C3)c(C#N)cc2c1 (configuration not stated),5.39%
15,C=CCn1c(CSc2nc3ccccc3s2)nnc1SCC(=O)NCc1ccco1,29.4%
16,CCCSc1nc2c(c(=O)[nH]c(=O)n2C)n1CCc1ccccc1,5.24%
17,COc1c(F)c(F)c(-c2csc(N)n2)c(F)c1F,9.92%
18,COc1ccc(C2=NOC(C(=O)NCc3ccco3)C2)cc1OC (configuration not stated),-12.4%
19,CCOC(=O)c1cc2cc(-c3c(C(=O)OCC)oc4cc(O)cc(O)c4c3=O)ccc2o1,87.4% (active)
20,COc1ccc(-c2nnc(SC(=O)N3c4ccccc4Sc4ccccc43)o2)cc1,0.32%
21,CCCCN(C)C(=O)C1CCN(Cc2ccccn2)CC1,-9.54%
22,COC(=O)COc1ccc(S(=O)(=O)Nc2ccc(NC(C)=O)cc2)cc1,-1.6%
